From ChEMBL document CHEMBL1153921, “Design, synthesis, and biological evaluation of novel 1-(1H-1,2,4-triazole-1-yl)-2-(2,4-difluorophenyl)-3-substituted benzylamino-2-propanols” (2009)
Values after ≈ are worked out from the molar mass of the structure shown.

Key:
Assay type in all cases: functional
Pichia kudriavzevii = assay: Antimicrobial activity against Candida krusei by micro-broth dilution method
Procedure, shortened: (§1)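 Clinical isolates. Tested by broth microdilution in 96-well plates following NCCLS M27-A2. MIC80, the minimum concentration inhibiting growth by 80%, was recorded. Marketed reference antifungals were included as positive controls.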

Candida parapsilosis = assay: Antimicrobial activity against Candida parapsilosis by micro-broth dilution method; conditions: Lodderomyces parapsilosis; procedure, shortened: as §1
Nannizzia gypsea = assay: Antimicrobial activity against Microsporum gypseum by micro-broth dilution method; procedure, shortened: as §1
Cryptococcus neoformans = assay: Antimicrobial activity against Cryptococcus neoformans by micro-broth dilution method
Procedure, shortened: (§2)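 ATCC standard strains. Broth microdilution in 96-well plates following NCCLS M27-A2 (reference broth dilution method for yeasts). Endpoint is MIC80, the lowest concentration giving 80% growth inhibition. Marketed reference antifungals ran alongside as positive controls.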

Trichophyton rubrum = assay: Antimicrobial activity against Trichophyton rubrum by micro-broth dilution method; procedure, shortened: as §1
Candida tropicalis = assay: Antimicrobial activity against Candida tropicalis by micro-broth dilution method; procedure, shortened: as §1
Candida albicans = assay: Antimicrobial activity against Candida albicans by micro-broth dilution method; procedure, shortened: as §2
Aspergillus fumigatus = assay: Antimicrobial activity against Aspergillus fumigatus by micro-broth dilution method; procedure, shortened: as §1

MIC80 (Pichia kudriavzevii)	MIC80 (Candida parapsilosis)	MIC80 (Nannizzia gypsea)	MIC80 (Cryptococcus neoformans)	MIC80 (Trichophyton rubrum)	MIC80 (Candida tropicalis)	MIC80 (Candida albicans)	MIC80 (Aspergillus fumigatus)	SMILES
0.0625 µg/mL (≈ 0.145 µM)	0.0625 µg/mL (≈ 0.145 µM)	0.0156 µg/mL (≈ 0.0362 µM)	0.25 µg/mL (≈ 0.579 µM)	0.25 µg/mL (≈ 0.579 µM)	0.25 µg/mL (≈ 0.579 µM)	0.0156 µg/mL (≈ 0.0362 µM)	64 µg/mL (≈ 148 µM)	CCCN(Cc1ccc([N+](=O)[O-])cc1)CC(O)(Cn1cncn1)c1ccc(F)cc1F (centres undefined)
0.0625 µg/mL (≈ 0.156 µM)	0.0625 µg/mL (≈ 0.156 µM)	0.0039 µg/mL (≈ 0.00974 µM)	0.25 µg/mL (≈ 0.624 µM)	4 µg/mL (≈ 9.99 µM)	0.0625 µg/mL (≈ 0.156 µM)	0.0625 µg/mL (≈ 0.156 µM)	> 64 µg/mL	CCCN(Cc1ccccc1C)CC(O)(Cn1cncn1)c1ccc(F)cc1F (centres undefined)
0.25 µg/mL (≈ 0.594 µM)	0.25 µg/mL (≈ 0.594 µM)	0.0156 µg/mL (≈ 0.0371 µM)	0.0625 µg/mL (≈ 0.148 µM)	4 µg/mL (≈ 9.5 µM)	0.25 µg/mL (≈ 0.594 µM)	0.25 µg/mL (≈ 0.594 µM)	> 64 µg/mL	CCCN(Cc1ccccc1Cl)CC(O)(Cn1cncn1)c1ccc(F)cc1F (centres undefined)
0.0625 µg/mL (≈ 0.155 µM)	0.0625 µg/mL (≈ 0.155 µM)	0.0625 µg/mL (≈ 0.155 µM)	0.0625 µg/mL (≈ 0.155 µM)	0.25 µg/mL (≈ 0.618 µM)	0.0625 µg/mL (≈ 0.155 µM)	0.0625 µg/mL (≈ 0.155 µM)	64 µg/mL (≈ 158 µM)	CC(C)N(Cc1cccc(F)c1)CC(O)(Cn1cncn1)c1ccc(F)cc1F (centres undefined)
0.25 µg/mL (≈ 0.537 µM)	0.0625 µg/mL (≈ 0.134 µM)	0.0156 µg/mL (≈ 0.0335 µM)	0.25 µg/mL (≈ 0.537 µM)	0.0625 µg/mL (≈ 0.134 µM)	0.0625 µg/mL (≈ 0.134 µM)	0.25 µg/mL (≈ 0.537 µM)	> 64 µg/mL	CC(C)N(Cc1ccccc1Br)CC(O)(Cn1cncn1)c1ccc(F)cc1F (centres undefined)
0.0625 µg/mL (≈ 0.155 µM)	0.0625 µg/mL (≈ 0.155 µM)	0.0625 µg/mL (≈ 0.155 µM)	0.0625 µg/mL (≈ 0.155 µM)	1 µg/mL (≈ 2.47 µM)	0.25 µg/mL (≈ 0.618 µM)	0.0156 µg/mL (≈ 0.0386 µM)	> 64 µg/mL	CCCN(Cc1cccc(F)c1)CC(O)(Cn1cncn1)c1ccc(F)cc1F (centres undefined)
1 µg/mL (≈ 2.2 µM)	1 µg/mL (≈ 2.2 µM)	0.0156 µg/mL (≈ 0.0343 µM)	1 µg/mL (≈ 2.2 µM)	1 µg/mL (≈ 2.2 µM)	4 µg/mL (≈ 8.78 µM)	0.25 µg/mL (≈ 0.549 µM)	> 64 µg/mL	CCCN(Cc1ccc(Cl)cc1Cl)CC(O)(Cn1cncn1)c1ccc(F)cc1F (centres undefined)
0.25 µg/mL (≈ 0.647 µM)	0.0625 µg/mL (≈ 0.162 µM)	0.0156 µg/mL (≈ 0.0404 µM)	0.25 µg/mL (≈ 0.647 µM)	0.0625 µg/mL (≈ 0.162 µM)	0.25 µg/mL (≈ 0.647 µM)	0.0156 µg/mL (≈ 0.0404 µM)	64 µg/mL (≈ 166 µM)	CC(C)N(Cc1ccccc1)CC(O)(Cn1cncn1)c1ccc(F)cc1F (centres undefined)
0.0625 µg/mL (≈ 0.148 µM)	0.25 µg/mL (≈ 0.594 µM)	0.0625 µg/mL (≈ 0.148 µM)	0.0625 µg/mL (≈ 0.148 µM)	1 µg/mL (≈ 2.38 µM)	0.25 µg/mL (≈ 0.594 µM)	0.0625 µg/mL (≈ 0.148 µM)	64 µg/mL (≈ 152 µM)	CCCN(Cc1ccc(Cl)cc1)CC(O)(Cn1cncn1)c1ccc(F)cc1F (centres undefined)
0.0625 µg/mL (≈ 0.155 µM)	0.0625 µg/mL (≈ 0.155 µM)	0.0625 µg/mL (≈ 0.155 µM)	0.0625 µg/mL (≈ 0.155 µM)	0.25 µg/mL (≈ 0.618 µM)	0.25 µg/mL (≈ 0.618 µM)	0.0625 µg/mL (≈ 0.155 µM)	> 64 µg/mL	CC(C)N(Cc1ccc(F)cc1)CC(O)(Cn1cncn1)c1ccc(F)cc1F (centres undefined)
0.0625 µg/mL (≈ 0.148 µM)	0.25 µg/mL (≈ 0.594 µM)	0.0625 µg/mL (≈ 0.148 µM)	0.25 µg/mL (≈ 0.594 µM)	0.25 µg/mL (≈ 0.594 µM)	0.25 µg/mL (≈ 0.594 µM)	0.0625 µg/mL (≈ 0.148 µM)	> 64 µg/mL	CC(C)N(Cc1ccccc1Cl)CC(O)(Cn1cncn1)c1ccc(F)cc1F (centres undefined)
0.25 µg/mL (≈ 0.624 µM)	0.25 µg/mL (≈ 0.624 µM)	0.0625 µg/mL (≈ 0.156 µM)	0.25 µg/mL (≈ 0.624 µM)	0.0625 µg/mL (≈ 0.156 µM)	1 µg/mL (≈ 2.5 µM)	1 µg/mL (≈ 2.5 µM)	64 µg/mL (≈ 160 µM)	Cc1ccc(CN(CC(O)(Cn2cncn2)c2ccc(F)cc2F)C(C)C)cc1 (centres undefined)
0.0625 µg/mL (≈ 0.162 µM)	0.0625 µg/mL (≈ 0.162 µM)	0.0156 µg/mL (≈ 0.0404 µM)	0.0625 µg/mL (≈ 0.162 µM)	0.0625 µg/mL (≈ 0.162 µM)	0.0625 µg/mL (≈ 0.162 µM)	0.0156 µg/mL (≈ 0.0404 µM)	> 64 µg/mL	CCCN(Cc1ccccc1)CC(O)(Cn1cncn1)c1ccc(F)cc1F (centres undefined)
